Source: ChEMBL document CHEMBL4422684, “Identification of novel lysine demethylase 5-selective inhibitors by inhibitor-based fragment merging strategy” (Bioorg Med Chem, 2019)

Columns and labels:
[1] = target: T1, Lysine-specific demethylase 3A (Homo sapiens) (UniProt Q9Y4C1); assay: Inhibition of human N-terminal FLAG-tagged KDM3A (2 to 1321 residues) expressed in baculovirus infected Sf9 insect cells at 25 uM using H3(1-21)K9(Me1)-GGK(Biotin)/2-OG as substrate measured after 1 hr by Alphalisa assay relative to control
T1 sequence (whole entry): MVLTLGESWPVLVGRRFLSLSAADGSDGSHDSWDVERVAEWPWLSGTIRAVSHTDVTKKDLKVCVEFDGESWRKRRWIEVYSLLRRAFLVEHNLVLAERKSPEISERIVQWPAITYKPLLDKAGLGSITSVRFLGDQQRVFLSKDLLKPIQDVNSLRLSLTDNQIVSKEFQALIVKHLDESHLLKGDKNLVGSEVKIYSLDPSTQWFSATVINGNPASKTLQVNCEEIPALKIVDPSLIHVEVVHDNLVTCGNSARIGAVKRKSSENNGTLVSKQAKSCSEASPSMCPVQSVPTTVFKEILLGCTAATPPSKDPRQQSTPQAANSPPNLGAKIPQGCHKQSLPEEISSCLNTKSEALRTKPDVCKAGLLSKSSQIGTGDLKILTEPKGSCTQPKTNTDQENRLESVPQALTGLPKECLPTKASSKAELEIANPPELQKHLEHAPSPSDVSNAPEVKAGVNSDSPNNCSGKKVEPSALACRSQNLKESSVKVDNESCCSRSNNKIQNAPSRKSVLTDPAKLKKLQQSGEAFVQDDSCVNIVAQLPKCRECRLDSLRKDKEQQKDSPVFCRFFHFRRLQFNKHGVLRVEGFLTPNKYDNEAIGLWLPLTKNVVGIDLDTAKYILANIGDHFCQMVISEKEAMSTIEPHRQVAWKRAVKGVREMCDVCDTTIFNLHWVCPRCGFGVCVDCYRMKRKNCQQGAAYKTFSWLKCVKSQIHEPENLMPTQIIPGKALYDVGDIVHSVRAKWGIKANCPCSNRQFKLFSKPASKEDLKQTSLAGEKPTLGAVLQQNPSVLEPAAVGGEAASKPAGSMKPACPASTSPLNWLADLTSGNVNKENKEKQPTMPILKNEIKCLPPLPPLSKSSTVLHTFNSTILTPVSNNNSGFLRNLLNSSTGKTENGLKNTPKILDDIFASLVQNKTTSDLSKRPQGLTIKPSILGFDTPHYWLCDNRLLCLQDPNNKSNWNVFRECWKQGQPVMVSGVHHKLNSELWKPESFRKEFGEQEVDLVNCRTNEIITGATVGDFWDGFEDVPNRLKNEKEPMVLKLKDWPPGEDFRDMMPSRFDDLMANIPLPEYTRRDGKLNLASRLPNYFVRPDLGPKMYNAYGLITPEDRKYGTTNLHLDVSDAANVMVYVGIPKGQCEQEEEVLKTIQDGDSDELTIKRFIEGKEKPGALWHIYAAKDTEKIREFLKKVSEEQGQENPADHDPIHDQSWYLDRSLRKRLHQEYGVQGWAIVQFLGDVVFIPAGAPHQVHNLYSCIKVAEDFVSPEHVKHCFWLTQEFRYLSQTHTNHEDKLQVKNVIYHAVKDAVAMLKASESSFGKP
In short: (§1)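 AlphaLISA demethylase assay in 50 mM HEPES pH 7.5, 0.1% BSA, 0.01% Tween 20 with DMSO. Enzyme and inhibitor combined, then peptide plus 2-OG (50 µM), Fe(II) (5 µM) and ascorbate (100 µM) in the added mix; 1 h at room temperature with shaking.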

[2] = target: Histone lysine demethylase PHF8 (Homo sapiens, UniProt Q9UPP1); assay: Inhibition of human N-terminal FLAG-tagged KDM7B (2 to 525 residues) expressed in baculovirus infected Sf9 insect cells using H3(1-21)K9(Me2)-GGK(Biotin)/2-OG as substrate measured after 1 hr by Alphalisa assay; in short: as §1
Chain of Histone lysine demethylase PHF8 (Q9UPP1 whole entry, the tested form may be a part): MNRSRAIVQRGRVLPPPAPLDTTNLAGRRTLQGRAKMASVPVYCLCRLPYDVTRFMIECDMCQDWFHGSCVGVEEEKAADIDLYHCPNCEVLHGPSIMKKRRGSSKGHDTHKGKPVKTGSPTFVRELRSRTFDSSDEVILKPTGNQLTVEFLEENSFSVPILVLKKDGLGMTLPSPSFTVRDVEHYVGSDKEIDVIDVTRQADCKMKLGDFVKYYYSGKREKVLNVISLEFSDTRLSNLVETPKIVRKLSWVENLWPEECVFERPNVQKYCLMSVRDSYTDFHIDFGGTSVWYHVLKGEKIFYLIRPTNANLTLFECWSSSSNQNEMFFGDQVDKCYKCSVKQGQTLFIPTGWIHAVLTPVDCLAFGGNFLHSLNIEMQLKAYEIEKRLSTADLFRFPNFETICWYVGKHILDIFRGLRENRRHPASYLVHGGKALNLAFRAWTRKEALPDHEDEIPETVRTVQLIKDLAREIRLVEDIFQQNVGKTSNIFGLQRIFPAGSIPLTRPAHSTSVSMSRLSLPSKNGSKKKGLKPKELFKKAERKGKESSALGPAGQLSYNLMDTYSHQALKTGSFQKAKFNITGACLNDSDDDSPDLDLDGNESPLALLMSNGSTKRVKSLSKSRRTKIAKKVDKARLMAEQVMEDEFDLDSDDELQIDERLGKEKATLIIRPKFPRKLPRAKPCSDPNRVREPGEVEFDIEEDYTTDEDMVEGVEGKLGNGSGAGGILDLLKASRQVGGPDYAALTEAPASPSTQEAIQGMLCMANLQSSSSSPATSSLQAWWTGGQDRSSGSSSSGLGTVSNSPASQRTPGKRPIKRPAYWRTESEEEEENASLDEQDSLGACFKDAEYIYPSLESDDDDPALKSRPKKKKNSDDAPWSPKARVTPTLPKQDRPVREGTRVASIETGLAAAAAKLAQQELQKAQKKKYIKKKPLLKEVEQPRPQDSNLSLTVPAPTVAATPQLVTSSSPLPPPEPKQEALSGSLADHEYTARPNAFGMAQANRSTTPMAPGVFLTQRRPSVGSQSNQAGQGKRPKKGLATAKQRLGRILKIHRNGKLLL

[3] = target: T2, Lysine-specific demethylase 2A (Homo sapiens, UniProt Q9Y2K7); assay: Inhibition of human N-terminal FLAG/Avi-tagged KDM2A (2 to 700 residues) expressed in baculovirus infected Sf9 insect cells using H3(21-44)-K36(Me2)-GK(Biotin)/2-OG as substrate measured after 1 hr by Alphalisa assay; in short: as §1
T2 sequence (Q9Y2K7 whole entry): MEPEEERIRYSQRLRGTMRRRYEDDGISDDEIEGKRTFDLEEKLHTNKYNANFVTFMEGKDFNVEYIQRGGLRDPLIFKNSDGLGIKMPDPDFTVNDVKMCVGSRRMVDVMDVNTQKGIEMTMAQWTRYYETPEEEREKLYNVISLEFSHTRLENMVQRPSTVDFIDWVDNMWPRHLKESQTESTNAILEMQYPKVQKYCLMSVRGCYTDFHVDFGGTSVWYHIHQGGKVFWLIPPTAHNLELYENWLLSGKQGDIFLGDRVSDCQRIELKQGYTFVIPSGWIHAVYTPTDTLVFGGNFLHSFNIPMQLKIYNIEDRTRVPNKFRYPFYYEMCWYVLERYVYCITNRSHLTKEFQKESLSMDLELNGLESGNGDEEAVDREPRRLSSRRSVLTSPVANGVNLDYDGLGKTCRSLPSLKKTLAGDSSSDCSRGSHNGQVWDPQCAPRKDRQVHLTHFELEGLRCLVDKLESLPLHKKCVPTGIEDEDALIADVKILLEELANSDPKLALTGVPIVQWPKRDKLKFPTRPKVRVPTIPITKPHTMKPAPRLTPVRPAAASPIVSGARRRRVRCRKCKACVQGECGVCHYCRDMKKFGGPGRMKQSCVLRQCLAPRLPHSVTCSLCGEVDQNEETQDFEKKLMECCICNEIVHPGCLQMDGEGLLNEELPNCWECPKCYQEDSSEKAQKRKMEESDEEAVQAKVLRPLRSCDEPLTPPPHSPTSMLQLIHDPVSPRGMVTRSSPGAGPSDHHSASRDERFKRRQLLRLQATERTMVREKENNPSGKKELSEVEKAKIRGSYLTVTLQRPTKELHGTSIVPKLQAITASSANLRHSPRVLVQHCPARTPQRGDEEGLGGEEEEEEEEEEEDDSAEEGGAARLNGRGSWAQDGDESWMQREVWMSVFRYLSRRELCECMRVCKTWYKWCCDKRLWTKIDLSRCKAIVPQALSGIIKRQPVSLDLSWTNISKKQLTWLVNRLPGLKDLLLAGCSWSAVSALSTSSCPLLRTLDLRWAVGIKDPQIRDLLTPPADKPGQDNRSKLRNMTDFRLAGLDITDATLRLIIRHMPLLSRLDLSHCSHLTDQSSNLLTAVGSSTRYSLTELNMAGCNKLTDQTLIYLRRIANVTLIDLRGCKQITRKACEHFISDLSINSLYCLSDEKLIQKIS

Q: Which results are given for CCCCCCN(C)Cc1ccc(-c2[nH]c3c(C#N)cnn3c(=O)c2C(C)C)cc1?
A: inhibition [1]: 13%; IC50 [2]: > 50 µM; IC50 [3]: > 50 µM
